# Active and inactive are the calls of the source. No cut-off for these calls is given here.
# Columns and labels:
# [1] = biological target: T1, Sphingosine kinase 2 (Homo sapiens) (UniProt Q9NRA0); assay: Inhibition of human recombinant Sphk2 at 10 uM after 60 mins by ADP2 fluorescence intensity assay
# T1 sequence (whole entry): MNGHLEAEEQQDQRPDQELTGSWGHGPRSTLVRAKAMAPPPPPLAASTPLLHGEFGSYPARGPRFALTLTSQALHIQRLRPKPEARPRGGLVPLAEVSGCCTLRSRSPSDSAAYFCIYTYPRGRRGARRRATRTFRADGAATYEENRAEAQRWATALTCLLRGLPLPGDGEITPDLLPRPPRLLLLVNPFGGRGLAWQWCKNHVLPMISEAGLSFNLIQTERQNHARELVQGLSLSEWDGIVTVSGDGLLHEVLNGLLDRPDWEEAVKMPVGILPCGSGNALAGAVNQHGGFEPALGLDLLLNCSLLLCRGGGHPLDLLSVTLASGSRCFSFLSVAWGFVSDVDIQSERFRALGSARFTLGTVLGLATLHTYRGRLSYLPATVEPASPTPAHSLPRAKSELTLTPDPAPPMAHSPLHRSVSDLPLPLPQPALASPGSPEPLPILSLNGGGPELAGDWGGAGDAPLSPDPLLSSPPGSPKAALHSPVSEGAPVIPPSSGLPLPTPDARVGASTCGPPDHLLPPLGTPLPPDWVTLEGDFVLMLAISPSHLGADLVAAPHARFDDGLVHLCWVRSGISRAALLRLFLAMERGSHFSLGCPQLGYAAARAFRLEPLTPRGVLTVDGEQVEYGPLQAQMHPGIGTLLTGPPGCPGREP
# Outline: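 Human recombinant SphK2 (stock 0.5 mg/mL in Tris-HCl pH 8.0/imidazole/DTT/glycerol) pre-incubated 15 min at RT with compound at 10 µM or DMSO. Reaction with D-erythro-sphingosine and ATP ran 60 min at RT at 10–15% substrate conversion. ADP was read by Transcreener ADP² FI competitive fluorescence against an ATP/ADP standard curve. % inhibition vs DMSO given as mean ± SEM of five independent experiments, one-sample t-test.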
# Sphingosine kinase 2 = biological target: T2, Sphingosine kinase 2 (Homo sapiens, UniProt Q9NRA0); assay: Inhibition of human recombinant Sphk2 after 60 mins by ADP2 fluorescence intensity assay
# T2 sequence (Q9NRA0 whole entry): T1 sequence (whole entry)
# Outline: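 Recombinant human SphK2 pre-incubated 15 min at RT with inhibitor at eight increasing concentrations, then reacted with D-erythro-sphingosine and ATP for 60 min at RT, keeping substrate conversion at 10–15% within the linear range. […] IC50 was derived from the concentration–inhibition data.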
# [2] = Cytotoxicity against human U937 cells at 30 uM after 24 hrs by LDH release assay; type: cell-based; conditions: u-937, 24 h
# Outline: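 U937 cells seeded at 1.5 × 10⁴ cells/well, then exposed 24 h to increasing compound concentrations or DMSO vehicle. After centrifugation (250 × g, 4 min), LDH in the supernatant was measured as loss of membrane integrity. Detergent-induced maximum release was set to 100%. Three experiments, mean ± SE.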
Compound,inhibition [1],other results
Clc1ccc(-c2csc(Nc3ccc4c(c3)OCO4)n2)cc1,inactive,
COc1cc(Nc2nc(-c3ccc(Cl)cc3)c(C)s2)cc(OC)c1OC,inactive,
Cc1sc(Nc2ccc(O)cc2)nc1-c1ccc(Cl)cc1,inactive,
CN(C)c1ccc(Nc2nc(C34CC5CC(CC(C5)C3)C4)cs2)cc1,inactive,
COc1ccc(Nc2nc(-c3ccc(Cl)cc3)cs2)cc1,inactive,
Cc1csc(Nc2nc(-c3nccs3)cs2)n1,50%,IC50 (Sphingosine kinase 2): 6.5 µM; Activity [2]: 0.69%
COc1cc(/C=C/C(=O)Nc2nccs2)cc(OC)c1OC,26.6%,
CSc1ccc(Nc2nc(C34CC5CC(CC(C5)C3)C4)c(C)s2)cc1,inactive,
c1cc2c(cc1Nc1nc(C34CC5CC(CC(C5)C3)C4)cs1)OCO2,41.3%,
CSc1ccc(Nc2nc(-c3ccc(Cl)cc3)c(C)s2)cc1,inactive,
COc1ccc(/C=C/C(=O)Nc2nc(-c3ccc(Cl)cc3)cs2)cc1OC,31.7%,
COc1ccc(Nc2nc(C34CC5CC(CC(C5)C3)C4)cs2)cc1OC,inactive,
Oc1ccc(Nc2nc(-c3ccc(Cl)cc3)cs2)cc1,15.5%,
Cc1csc(Nc2nc(-c3ccc(Cl)cc3)c(C)s2)n1,19.2%,
CSc1ccc(Nc2nc(-c3ccc(Cl)cc3)cs2)cc1,inactive,
COc1cc(/C=C/C(=O)Nc2nc(-c3ccc(Cl)cc3)cs2)cc(OC)c1OC,32%,
COc1ccc(/C=C/C(=O)Nc2nccs2)cc1OC,26.5%,
FC(F)(F)Oc1ccc(Nc2nc(-c3ccc(Cl)cc3)cs2)cc1,inactive,
COc1ccc(Nc2nc(-c3ccc(Cl)cc3)cs2)cc1OC,inactive,
COc1ccccc1Nc1nc(-c2ccc(Cl)cc2)cs1,inactive,
CN(C)c1ccc(Nc2nc(-c3ccc(Cl)cc3)cs2)cc1,inactive,
CSc1ccc(Nc2nc(C34CC5CC(CC(C5)C3)C4)cs2)cc1,18.6%,
COc1cc(Nc2nc(C34CC5CC(CC(C5)C3)C4)c(C)s2)cc(OC)c1OC,21.5%,
Oc1cccc(Nc2nc(-c3ccc(Cl)cc3)cs2)c1,inactive,

# Second part, led by results:
inhibition [1],Compound,other results
14.7%,Cc1cc(CS(=O)(=O)c2ccccc2)cc(OCc2ccc(CN3CCC[C@@H]3CO)cc2)c1,
inactive,FC(F)(F)c1ccc(Nc2nc(-c3ccc(Cl)cc3)cs2)cc1,
inactive,OCc1ccc(Nc2nc(-c3ccc(Cl)cc3)cs2)cc1,
inactive,COc1cc(Nc2nc(-c3ccc(Cl)cc3)cs2)cc(OC)c1OC,
31.7%,c1cc2c(cc1Nc1nc(C34CC5CC(CC(C5)C3)C4)cs1)OCCO2,
20.8%,COc1cc(Nc2nc(C34CC5CC(CC(C5)C3)C4)cs2)cc(OC)c1OC,
inactive,FC(F)(F)c1cc(Nc2nc(-c3ccc(Cl)cc3)cs2)cc(C(F)(F)F)c1,
19%,COc1ccccc1Nc1nc(C23CC4CC(CC(C4)C2)C3)cs1,
inactive,Oc1ccc(Nc2nc(-c3nccs3)cs2)cc1,
inactive,Clc1ccc(-c2csc(Nc3ccc4c(c3)OCCO4)n2)cc1,
41.6%,COc1ccccc1Nc1nc(C23CC4CC(CC(C4)C2)C3)c(C)s1,
inactive,CC(C)c1ccc(Nc2nc(-c3ccc(Cl)cc3)cs2)cc1,
inactive,COc1ccc(Nc2nc(-c3ccc(Cl)cc3)c(C)s2)cc1,
inactive,COc1ccc(Nc2nc(C34CC5CC(CC(C5)C3)C4)cs2)cc1,
10.3%,Oc1ccc(Nc2nc(-c3ccc(Br)cc3)cs2)cc1,
inactive,Oc1ccccc1Nc1nc(-c2ccc(Cl)cc2)cs1,
20.9%,Cc1csc(Nc2nc(C34CC5CC(CC(C5)C3)C4)c(C)s2)n1,
inactive,CC(C)c1ccc(Nc2nc(C34CC5CC(CC(C5)C3)C4)cs2)cc1,

# Reference: ChEMBL document CHEMBL3352122, “Design, synthesis and evaluation of 2-aminothiazole derivatives as sphingosine kinase inhibitors” (Bioorg Med Chem, 2014)
